{
  "source": "paper PMC9173812",
  "about": "(Proceedings of the National Academy of Sciences of the …, 2022)",
  "key": {"[1]": {"tested_on": "formalin-induced hindpaw licking", "assay": "Formalin test", "type": "in vivo", "conditions": "rats, Serodolin 10 mg/kg s.c., morphine 4 mg/kg s.c."}, "[2]": {"biological_target": "T1, 5-HT7R (Homo sapiens, UniProt P34969)", "T1 sequence (P34969 1-432)": "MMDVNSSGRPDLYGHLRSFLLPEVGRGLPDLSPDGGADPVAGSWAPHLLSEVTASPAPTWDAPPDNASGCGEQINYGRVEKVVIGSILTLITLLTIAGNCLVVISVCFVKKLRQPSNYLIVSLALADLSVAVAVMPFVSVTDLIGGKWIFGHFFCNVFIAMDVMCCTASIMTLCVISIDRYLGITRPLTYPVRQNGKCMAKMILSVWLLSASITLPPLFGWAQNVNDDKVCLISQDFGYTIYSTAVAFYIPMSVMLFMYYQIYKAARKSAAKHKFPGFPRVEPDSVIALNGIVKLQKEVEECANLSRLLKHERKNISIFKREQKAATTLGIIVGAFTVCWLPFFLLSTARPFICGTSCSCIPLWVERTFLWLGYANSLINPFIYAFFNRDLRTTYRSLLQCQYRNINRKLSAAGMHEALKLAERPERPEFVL", "assay": "cAMP accumulation", "type": "cell-based", "conditions": "ligand alone"}, "[3]": {"biological_target": "T1, 5-HT7R", "type": "cell-based", "conditions": "10 µM ligand, 2 to 60 min, Western blot", "in_short": "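HEK-293 cells stably expressing h5-HT7R were exposed to 10 µM ligand for 2 to 60 min, or to rising concentrations for 7 min. Lysates were run on 10% SDS-PAGE, transferred to PVDF and blocked in 5% milk in TBS-T (pH 7.4), then probed for phospho-ERK1/2. Bands were quantified by densitometry; three independent experiments, mean ± SEM.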"}, "[4]": {"biological_target": "T1, 5-HT7R", "type": "cell-based", "in_short": "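HEK-293 cells stably expressing h5-HT7R, grown in DMEM with 10% dialyzed FCS and penicillin/streptomycin. Cells were preincubated with a 5-HT7R antagonist (10 µM, 10 min) or the PKA inhibitor H89 before 10 µM ligand. Lysates were read by AlphaScreen SureFire p-ERK1/2 and p-c-SRC kits, or by Western blot with densitometry. Three independent experiments; mean ± SEM.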"}, "[5]": {"assay": "Pharmacokinetic study in plasma and brain", "type": "in vivo", "conditions": "5 mg/kg s.c., C57BL/6 mice"}, "[6]": {"tested_on": "thermal nociception", "assay": "Tail immersion test", "type": "in vivo", "conditions": "5 mg/kg s.c.", "in_short": "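Male mice (8–14 wk; C57BL/6 or 5-HT7R−/− on C57BL/6 background) received test compound 5 mg/kg by tail s.c. injection. Vehicle was 20% DMSO and 5% Tween 80 in PBS. Some groups were also given 5-HT7R antagonist 5 mg/kg i.p. Tail immersion latency in 50 ± 2 °C water was measured 10 min (T0) and 40 min (T30) post-injection.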"}, "[7]": {"conditions": "pretreatment, Serodolin 10 µM 7 min, AlphaScreen"}},
  "data": [
    {"smiles": "CN1CC[C@]23c4c5ccc(O)c4O[C@H]2[C@@H](O)C=C[C@H]3[C@H]1C5", "note": "[morphine]", "values": [
      {"measurement": "inhibitory effect on licking, early phase (vs vehicle-treated group)", "setting": "[1]; 0 to 5 min, not significant", "result": "−57", "unit": "%"},
      {"measurement": "inhibition of licking, late phase (vs vehicle-treated group)", "setting": "[1]; 17 to 27 min", "result": "−64", "unit": "%"}
    ]},
    {"smiles": "Cc1nn(C)c(C)c1-c1cccc(CCN(C)C)c1", "note": "[E55888]", "values": [
      {"measurement": "effect on cAMP when tested alone", "setting": "[2]", "result": "induced a concentration-dependent accumulation of cAMP"},
      {"measurement": "induction of ERK phosphorylation", "setting": "[3]", "result": "induce ERK phosphorylation"},
      {"measurement": "phosphorylation of c-SRC kinase at Tyr416", "setting": "[4]; 10 µM, 7 min, Western blot", "result": "could not be observed after 5-CT or E55888 stimulation"},
      {"measurement": "time after which compound is eliminated / undetectable in plasma and brain", "setting": "[5]", "result": 120, "unit": "min"},
      {"measurement": "maximum of detection in brain", "setting": "[5]; brain", "result": "1.4 ± 0.2", "unit": "µg/mL"},
      {"measurement": "maximum of detection in plasma", "setting": "[5]; plasma", "result": "6.1 ± 0.5", "unit": "µg/mL"},
      {"measurement": "antinociceptive effect in 5-HT7R KO mice", "setting": "[6]", "result": "did not exert any antinociceptive effect"}
    ]},
    {"smiles": "CC(C)(C)n1nc(-c2ccc(Cl)cc2)c2c(N)ncnc21", "note": "[PP2]", "values": [
      {"measurement": "block of Serodolin-induced ERK phosphorylation", "setting": "[4]; [7]", "result": 99, "unit": "%"},
      {"measurement": "block of Serodolin-induced c-SRC phosphorylation", "setting": "[4]; [7]", "result": 100, "unit": "%"}
    ]},
    {"smiles": "O=C1Nc2cccc3c2C1(CCCCN1CC=C(c2ccccc2)CC1)CCC3", "note": "(stereo not shown) [DR4004]", "values": [
      {"measurement": "induction of ERK phosphorylation", "setting": "[3]", "result": "none of them were able to induce ERK activation"}
    ]},
    {"smiles": "Nc1ncnc2c1cnn2-c1ccccc1", "note": "[PP3]", "values": [
      {"measurement": "effect on Serodolin-induced ERK and c-SRC phosphorylation", "setting": "[4]; pretreatment, AlphaScreen", "result": "inactive"}
    ]}
  ]
}
